Assay results from ChEMBL document CHEMBL1123529, “Analogues of substance P. Peptides containing D-amino acid residues in various positions of substance P and displaying agonist or receptor selective antagonist effects” (1986).
Where a SMILES comes first, the peptide text is derived from it. [ ]: non-standard residue; d: D form. The star is where a group is joined. Cbz = O=C(OCc1ccccc1)*

Assays:
[1] = biological target: Metabotropic glutamate receptor 3 (Rattus norvegicus) (UniProt P31422); experiment: Antagonistic activity against Glutamate receptor in rat spinal cord at concentration of 50 uM.; type: functional, tissue-based
Chain of Metabotropic glutamate receptor 3 (Rattus norvegicus) (P31422 23-879 limits assumed): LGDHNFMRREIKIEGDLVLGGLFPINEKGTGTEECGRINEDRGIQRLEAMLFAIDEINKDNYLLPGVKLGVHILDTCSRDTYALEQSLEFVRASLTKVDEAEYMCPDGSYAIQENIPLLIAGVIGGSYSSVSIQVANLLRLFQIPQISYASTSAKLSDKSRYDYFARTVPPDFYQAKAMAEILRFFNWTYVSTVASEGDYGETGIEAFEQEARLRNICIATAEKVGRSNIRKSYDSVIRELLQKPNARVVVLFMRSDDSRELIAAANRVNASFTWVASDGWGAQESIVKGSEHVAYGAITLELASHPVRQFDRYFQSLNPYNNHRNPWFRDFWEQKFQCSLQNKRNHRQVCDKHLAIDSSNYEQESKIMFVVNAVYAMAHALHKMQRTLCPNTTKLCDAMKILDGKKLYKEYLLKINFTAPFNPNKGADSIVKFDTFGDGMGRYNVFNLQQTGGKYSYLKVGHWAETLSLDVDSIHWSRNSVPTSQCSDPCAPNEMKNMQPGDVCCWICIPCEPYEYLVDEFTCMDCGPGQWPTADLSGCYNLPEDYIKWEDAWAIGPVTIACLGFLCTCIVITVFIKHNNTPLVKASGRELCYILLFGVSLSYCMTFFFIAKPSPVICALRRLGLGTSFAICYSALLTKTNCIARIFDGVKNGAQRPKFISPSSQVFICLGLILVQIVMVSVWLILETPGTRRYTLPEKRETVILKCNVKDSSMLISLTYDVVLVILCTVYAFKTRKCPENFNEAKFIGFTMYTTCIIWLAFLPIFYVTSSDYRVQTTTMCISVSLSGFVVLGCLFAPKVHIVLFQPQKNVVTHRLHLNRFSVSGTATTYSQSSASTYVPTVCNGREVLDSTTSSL
Outline: (§1)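 Neonatal hemisectioned spinal cord from Wistar rats (Alderley Park strain, 2-7 days old), anaesthetised with intraperitoneal urethane (25% w/v, […]) and then decapitated. Cord superfused with oxygenated medium at 1 mL/min. Agonist (SP, SP(6-11), glutamate or carbachol) applied as 2-mL doses in the superfusate. Antagonist superfused for at least 15 min before agonists were retested. Read-out: % change in ventral root–cord DC potential response amplitude.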

[2] = biological target: Substance-P receptor (Rattus norvegicus) (UniProt P14600); experiment: Antagonistic activity against Substance P(6-11) receptor in rat spinal cord at concentration of 10 uM.
Chain of Substance-P receptor (Rattus norvegicus) (P14600 whole entry, looked up): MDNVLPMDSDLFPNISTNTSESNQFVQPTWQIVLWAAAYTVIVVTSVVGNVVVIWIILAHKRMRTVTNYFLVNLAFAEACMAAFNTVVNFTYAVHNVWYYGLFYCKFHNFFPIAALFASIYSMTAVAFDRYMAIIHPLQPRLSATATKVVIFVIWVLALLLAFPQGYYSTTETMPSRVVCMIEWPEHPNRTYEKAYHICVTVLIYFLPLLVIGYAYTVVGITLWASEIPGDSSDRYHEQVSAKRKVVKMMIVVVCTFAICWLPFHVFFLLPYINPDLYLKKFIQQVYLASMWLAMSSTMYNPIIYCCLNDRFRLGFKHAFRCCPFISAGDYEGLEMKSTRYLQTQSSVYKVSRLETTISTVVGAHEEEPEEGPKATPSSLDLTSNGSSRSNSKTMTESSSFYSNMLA

[3] = biological target: Substance-P receptor (Cavia porcellus) (UniProt P30547); experiment: Antagonistic activity against Substance P receptor in guinea pig ileum at concentration of 5 uM.; type: functional, tissue-based
Chain of Substance-P receptor (Cavia porcellus) (P30547 whole entry): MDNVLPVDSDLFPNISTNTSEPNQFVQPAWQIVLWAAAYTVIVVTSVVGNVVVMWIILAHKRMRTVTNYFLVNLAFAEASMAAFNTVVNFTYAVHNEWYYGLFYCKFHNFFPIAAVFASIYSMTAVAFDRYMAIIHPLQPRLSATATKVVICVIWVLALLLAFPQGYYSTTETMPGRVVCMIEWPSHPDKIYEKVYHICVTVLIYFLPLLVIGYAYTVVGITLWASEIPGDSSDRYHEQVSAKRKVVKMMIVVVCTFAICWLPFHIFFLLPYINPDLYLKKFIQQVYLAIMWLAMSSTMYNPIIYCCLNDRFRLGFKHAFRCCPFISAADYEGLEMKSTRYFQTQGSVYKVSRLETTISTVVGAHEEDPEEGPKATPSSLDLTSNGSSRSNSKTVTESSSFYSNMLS
Outline: (§2)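 Distal ileum from Dunkin-Hartley guinea pigs (300-350 g, both sexes) in a Krebs organ bath at 37 °C, gassed with 95% O2/5% CO2. Agonist (SP or SP(6-11)) dose-response curves run on a 3-min cycle with 1-min contact, with and without antagonist. Dose ratio = agonist EC50 with antagonist / EC50 alone. At least two preparations per compound; ratios below 2 taken as insignificant.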

[4] = biological target: Substance-P receptor (Rattus norvegicus) (UniProt P14600); experiment: Antagonistic activity against Substance P receptor in rat spinal cord at concentration of 50 uM.
[5] = biological target: Substance-P receptor (Cavia porcellus) (UniProt P30547); experiment: Antagonistic activity against Substance P(6-11) receptor in guinea pig ileum at concentration of 5 uM.; type: functional, tissue-based; outline: as §2
[6] = biological target: Substance-P receptor (Rattus norvegicus) (UniProt P14600); experiment: Antagonistic activity against Substance P receptor in rat spinal cord at concentration of 5 uM.
[7] = biological target: Substance-P receptor (Rattus norvegicus) (UniProt P14600); experiment: Antagonistic activity against Substance P(6-11) receptor in rat spinal cord at concentration of 5 uM.
[8] = biological target: Substance-P receptor (Cavia porcellus) (UniProt P30547); experiment: Antagonistic activity against Substance P in guinea pig ileum at concentration of 1 uM.; type: functional, tissue-based; outline: as §2
[9] = biological target: Substance-P receptor (Cavia porcellus) (UniProt P30547); experiment: Antagonistic activity against Substance P in guinea pig ileum at concentration of 10 uM.; type: functional, tissue-based; outline: as §2
[10] = biological target: Substance-P receptor (Cavia porcellus) (UniProt P30547); experiment: Antagonistic activity against Substance P(6-11) receptor in guinea pig ileum at concentration of 10 uM.; type: functional, tissue-based; outline: as §2
[11] = biological target: Substance-P receptor (Cavia porcellus) (UniProt P30547); experiment: Evaluated in vitro for percent agonist activity in guinea pig ileum (substance P receptor); type: functional, tissue-based
[12] = biological target: Substance-P receptor (Cavia porcellus) (UniProt P30547); experiment: Antagonistic activity against Substance P(6-11) receptor in guinea pig ileum at concentration of 1 uM.; type: functional, tissue-based; outline: as §2
[13] = biological target: Substance-P receptor (Rattus norvegicus) (UniProt P14600); experiment: Antagonistic activity against Substance P(6-11) receptor in rat spinal cord at concentration of 50 uM.
[14] = biological target: Metabotropic glutamate receptor 3 (Rattus norvegicus) (UniProt P31422); experiment: Antagonistic activity against Glutamate receptor in rat spinal cord at concentration of 10 uM.; type: functional, tissue-based
Outline: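 Cord superfused with oxygenated medium at 1 mL/min. Agonist (SP, SP(6-11), glutamate or carbachol) applied as 2-mL doses in the superfusate. Antagonist superfused for at least 15 min before agonists were retested. Read-out: % change in ventral root–cord DC potential response amplitude.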

[15] = biological target: Substance-P receptor (Rattus norvegicus) (UniProt P14600); experiment: Antagonistic activity against Substance P(6-11) receptor in rat spinal cord at concentration of 25 uM.
[16] = biological target: Metabotropic glutamate receptor 3 (Rattus norvegicus) (UniProt P31422); experiment: Antagonistic activity against Glutamate receptor in rat spinal cord at concentration of 25 uM.; type: functional, tissue-based; outline: as §1
[17] = biological target: Substance-P receptor (Rattus norvegicus) (UniProt P14600); experiment: Antagonistic activity against Substance P receptor in rat spinal cord at concentration of 25 uM.
[18] = biological target: Substance-P receptor (Cavia porcellus) (UniProt P30547); experiment: Antagonistic activity against Substance P receptor in guinea pig ileum at concentration of 47 uM.; type: functional, tissue-based; outline: as §2
[19] = biological target: Substance-P receptor (Cavia porcellus) (UniProt P30547); experiment: Antagonistic activity against Substance P(6-11) receptor in guinea pig ileum at concentration of 6.4 uM.; type: functional, tissue-based; outline: as §2
[20] = biological target: Substance-P receptor (Cavia porcellus) (UniProt P30547); experiment: Antagonistic activity against Substance P(6-11) receptor in guinea pig ileum at concentration of 47 uM.; type: functional, tissue-based; outline: as §2
[21] = biological target: Substance-P receptor (Cavia porcellus) (UniProt P30547); experiment: Antagonistic activity against Substance P receptor in guinea pig ileum at concentration of 6.4 uM.; type: functional, tissue-based; outline: as §2
[22] = biological target: Metabotropic glutamate receptor 3 (Rattus norvegicus) (UniProt P31422); experiment: Antagonistic activity against Glutamate receptor in spinal rat cord at concentration of 25 uM.; type: functional; outline: as §1
[23] = biological target: Metabotropic glutamate receptor 3 (Rattus norvegicus) (UniProt P31422); experiment: Antagonistic activity against Glutamate receptor in spinal rat cord at concentration of 5 uM.; type: functional; outline: as §1

SMILES | Change in amplitude response [1] | Change in amplitude response [2] | Change in amplitude response [4] | Activity [5] | Change in amplitude response [6] | Change in amplitude response [7] | Activity [10] | SP [11] | Change in amplitude response [13] | Change in amplitude response [14] | Change in amplitude response [15] | Change in amplitude response [16] | Change in amplitude response [17] | also measured
COC(=O)[C@@H](CCSC)NC(=O)[C@H](CC(C)C)NC(=O)[C@@H](Cc1c[nH]c2ccccc12)NC(=O)[C@H](Cc1c[nH]c2ccccc12)NC(=O)[C@@H](Cc1c[nH]c2ccccc12)NC(=O)[C@H](CCC(N)=O)NC(=O)[C@H](CCC(N)=O)NC(=O)[C@@H]1CCCN1C(=O)[C@H](CCCCNC(=O)OCc1ccccc1)NC(=O)[C@@H]1CCCN1C(=O)[C@@H](N)CCCN=C(N)N | -18% | -62% | -29% | < 2 dose ratio | 11% | -13% |  |  |  |  |  |  |  | Activity [3]: < 2 dose ratio
CSCC[C@@H](NC(=O)[C@H](CC(C)C)NC(=O)CNC(=O)[C@H](Cc1c[nH]c2ccccc12)NC(=O)[C@@H](Cc1c[nH]c2ccccc12)NC(=O)[C@H](CCC(N)=O)NC(=O)[C@H](CCC(N)=O)NC(=O)[C@@H]1CCCN1C(=O)[C@H](CCCCNC(=O)OCc1ccccc1)NC(=O)[C@@H]1CCCN1C(=O)[C@H](CCCN=C(N)N)NC(=O)OCc1ccccc1)C(=O)O |  |  |  |  |  |  | 18 dose ratio | 0% |  |  |  |  |  | Activity [8]: 1.1 dose ratio; Activity [9]: 14.6 dose ratio; Activity [12]: 1.8 dose ratio
COC(=O)[C@@H](CCSC)NC(=O)[C@H](CC(C)C)NC(=O)CNC(=O)[C@H](Cc1ccccc1)NC(=O)[C@H](Cc1ccccc1)NC(=O)[C@@H](NC(=O)[C@H](NC(=O)[C@@H]1CCCN1C(=O)[C@H](CCCCNC(=O)OCc1ccccc1)NC(=O)[C@@H]1CCCN1C(=O)[C@H](CCCN=C(N)N)NC(=O)OCc1ccccc1)C(C)C)C(C)C | -17% | 31% | -13% |  |  |  |  | 0.001% | -21% | -5% |  |  |  | 
COC(=O)[C@@H](CCSC)NC(=O)[C@H](CC(C)C)NC(=O)CNC(=O)[C@@H](Cc1c[nH]c2ccccc12)NC(=O)[C@@H](Cc1c[nH]c2ccccc12)NC(=O)[C@H](CCC(N)=O)NC(=O)[C@H](CCC(N)=O)NC(=O)[C@@H]1CCCN1C(=O)[C@H](CCCCNC(=O)OCc1ccccc1)NC(=O)[C@@H]1CCCN1C(=O)[C@H](CCCN=C(N)N)NC(=O)OCc1ccccc1 (Cbz-RPK(Cbz)PQQ[dW][dW]GL[dM]-OMe) | 11% | -33% | 8.3% |  |  |  | 90 dose ratio | 0% | -75% | -3% | -77% | -13% |  | 
CSCC[C@@H](NC(=O)[C@H](CC(C)C)NC(=O)[C@@H](Cc1c[nH]c2ccccc12)NC(=O)[C@H](Cc1c[nH]c2ccccc12)NC(=O)[C@@H](Cc1c[nH]c2ccccc12)NC(=O)[C@H](CCC(N)=O)NC(=O)[C@H](CCC(N)=O)NC(=O)[C@@H]1CCCN1C(=O)[C@H](CCCCN)NC(=O)[C@@H]1CCCN1C(=O)[C@@H](N)CCCN=C(N)N)C(=O)O |  |  |  |  |  |  |  | 0% |  |  | -55% | 7% | 30% | Activity [18]: 10.3 dose ratio; Activity [19]: 2 dose ratio; Activity [20]: 16.1 dose ratio; Activity [21]: 3.1 dose ratio
COC(=O)[C@@H](CCSC)NC(=O)[C@H](CC(C)C)NC(=O)[C@@H](Cc1c[nH]c2ccccc12)NC(=O)[C@H](Cc1c[nH]c2ccccc12)NC(=O)[C@@H](Cc1c[nH]c2ccccc12)NC(=O)[C@H](CCC(N)=O)NC(=O)[C@H](CCC(N)=O)NC(=O)[C@@H]1CCCN1C(=O)[C@H](CCCCN)NC(=O)[C@@H]1CCCN1C(=O)[C@@H](N)CCCN=C(N)N | 27% |  | -19% | 8.1 dose ratio | 32% | -42% |  |  | -87% |  | -87% |  | 21% | Change in amplitude response [22]: 29%; Change in amplitude response [23]: -3%
